# Rpn11 inh: Rpn11 (human) deubiquitinase inhibition; human 26S proteasome, Ub4-pepOG fluorescence polarization; 20S core pre-blocked with epoxomicin; inhibition, % at 20 µM; 360,000 tested, 0.59% active;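 active = inhibition at 20 µM, scaled to each plate's controls, above about 33%, limit read from the data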
# TPT1 inh: C. albicans TPT1 enzyme inhibition | recombinant caTPT1, FP RNA substrate dephosphorylation | inhibition, % at 5 µM | 300,000 tested, 0.81% active | AID 1962;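 active = inhibition above the mean of all tested compounds plus 3 SD, set per screening campaign, cut at about 24% in these data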;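 note: plate controls were DMSO alone for no effect and ferristatin control at 100 nM for full effect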
# HNF4A DNA FP: change in binding of human HNF4 alpha to DNA; HNF4a-FITC DNA binding, fluorescence polarization, 1 h; activity change, % at 10 µM; AID 1224865; 360,000 tested, 0.3% active; in the data active = activity change above about 30%, passing the limit was not always enough
# CSN inh: inhibitors of human CSN-mediated cullin deneddylation. inhibition, % at 12.5 µM. Purified CSN, SCF-Nedd8-OG deneddylation, fluorescence polarization. 360,000 tested, 0.38% active;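 active = pattern-corrected inhibition above about 35%, with an unprinted fluorescence ratio check between 0.5 and 1.5, limit read from the data, passing the limit was not always enough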;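 note: 0% = enzyme with substrate and 100% = substrate without enzyme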
#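 assay system = purified human Csn5 enzyme expressed in HEK293T cells | amount = 0.24 nM enzyme | buffer or medium = Tris/NaCl/DTT buffer, pH 7.5 | reagent = 10 nM SCFSkp2-Nedd8OG | compound = one concentration, 12.5 µM, 0.25% DMSO | times = 90 min reaction at room temperature | signal = FP | read-out basis = % inhibition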
# SENP1 FRET inh: SENP1 (human) catalytic domain inhibition. Q9P0U3. recombinant SENP1 catalytic domain, CyPet-SUMO1-YPet FRET cleavage. inhibition, % at 10 µM. 360,000 tested, 0.21% active. AID 624204;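 active = inhibition at least 30% at 10 µM, raw YFP signal under a set limit, fluorescence ratio 0.5 to 1.5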;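 note: 0% = enzyme with DMSO and 100% = no enzyme wells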
#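 Compound: 10 µM single point, 0.5% DMSO; Test system: hSENP1 catalytic domain, recombinant; Timing: 50 min reaction at room temperature; Technique: FRET, CFP and YFP emission; Control set: no-enzyme wells low, DMSO-plus-enzyme wells high control.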
# Rpn11 inh conf: confirmation of human proteasome Rpn11 inhibitors; shares compounds with Rpn11 inh; purified human 26S proteasome, Ub4-pepOG fluorescence polarization; proteasome pretreated with epoxomicin; inhibition, % at 20 µM; 1,900 tested, 29% active
# MMP-2 counter: MMP-2 (human) inhibition counter-screen | 1,900 tested, 4% active | recombinant MMP-2, FRET peptide cleavage fluorescence | AID 602330 | shares compounds with Rpn11 inh | inhibition, % at 20 µM;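 note: human MMP-2 activated beforehand with APMA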
# Target sequence (P08253 whole entry, looked up): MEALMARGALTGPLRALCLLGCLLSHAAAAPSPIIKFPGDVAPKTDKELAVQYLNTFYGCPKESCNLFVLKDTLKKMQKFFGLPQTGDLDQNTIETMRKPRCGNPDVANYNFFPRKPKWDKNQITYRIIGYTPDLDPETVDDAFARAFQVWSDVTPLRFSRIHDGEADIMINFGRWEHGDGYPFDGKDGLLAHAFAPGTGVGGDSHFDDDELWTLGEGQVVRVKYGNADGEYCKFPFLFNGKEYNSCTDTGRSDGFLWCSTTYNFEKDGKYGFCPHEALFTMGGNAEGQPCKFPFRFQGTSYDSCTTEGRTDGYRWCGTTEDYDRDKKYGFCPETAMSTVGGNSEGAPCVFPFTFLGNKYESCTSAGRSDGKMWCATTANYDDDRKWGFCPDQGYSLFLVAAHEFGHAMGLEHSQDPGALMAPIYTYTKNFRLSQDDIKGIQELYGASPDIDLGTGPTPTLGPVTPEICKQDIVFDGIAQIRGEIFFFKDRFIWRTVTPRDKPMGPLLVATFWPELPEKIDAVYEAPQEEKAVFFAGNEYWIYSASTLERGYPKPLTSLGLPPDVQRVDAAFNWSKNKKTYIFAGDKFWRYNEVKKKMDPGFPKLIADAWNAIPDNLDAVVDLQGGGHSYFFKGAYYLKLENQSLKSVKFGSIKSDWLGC
# Thrombin inh: counter-screen for RPN11 inhibitors: inhibition of bovine thrombin; shares compounds with Rpn11 inh; bovine thrombin cleavage of Ub4-pepOG, fluorescence polarization; inhibition, % at 20 µM; 1,900 tested, 13% active; AID 602333;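 active = mean inhibition at least 40% at 20 µM, or signal 3 deviations below plate average, so some actives read negative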;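 note: plate controls were thrombin with DMSO for no effect and buffer wells lacking thrombin for full effect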
# The depositor's hits bear a star; x = no result given; + = active, no number. Compounds with a hit are over-represented: about 1.6% of the library has one in this group of screens. Cut-off read from the data, not from the text of the source, unless noted: active = inhibition above about 40%; inactive = the rest.
SMILES,Rpn11 inh,TPT1 inh,HNF4A DNA FP,CSN inh,SENP1 FRET inh,Rpn11 inh conf,MMP-2 counter,Thrombin inh
COc1ccccc1CNC(=O)COC(=O)COc1ccccc1Cc1ccccc1,-9,0,0,-1,3,x,x,x
COc1ccc(-n2c(SC)nc3sc4c(c3c2=O)CCN(C)C4)cc1,15,x,3,7,-82,x,x,x
O=C(CN1C(=O)c2ccccc2S1(=O)=O)NCCSc1ccccc1,41*,-1,-2,5,0,-7,-26,-19
O=C(NC(=S)Nc1ccc(S(=O)(=O)Nc2nccs2)cc1)c1ccc(Br)o1,8,2,18,5,2,x,x,x
COc1ccc2cc(C(=O)Nc3ccc(O)cc3)sc(=O)c2c1OC,-18,1,-2,-3,-1,x,x,x
CS(=O)(=O)N1CCN(c2ccc([N+](=O)[O-])c(NCc3ccc(Cl)cc3)c2)CC1,45*,-3,33,76*,1,20,-34,9
COc1cc(/C=C/c2[nH]c(=O)[nH]c(=O)c2[N+](=O)[O-])ccc1OCCC(C)C,56*,-4,1,0,-14,28,-20,-20
CCn1nc(NC(=O)c2ccccn2)c2cc3cccc(C)c3nc21,68*,-2,4,2,-19,4,-25,15
O=C(c1ccc(O)cc1)c1ccc(O)cc1O,-4,-2,-2,-3,-2,x,x,x
CN(C(=O)COC(=O)c1ccc2ccccc2n1)c1ccccc1,-2,x,1,-2,-1,x,x,x
O=C(O)CSc1cc(C(=O)c2cc(F)ccc2O)cn2c(=O)c3c(-c4ccccc4)csc3nc12,39*,11,13,7,-33,15,44*,22
CSc1ccc(/C=N/NC(=O)c2ccc(C)c(C)c2)cc1,61*,-3,-1,10,-1,25,38,7
Cc1cc(C)c2c(N)c3cccc(C)c3nc2n1,67*,12,-5,10,-26,54*,-29,8
O=C(NCCCN1CCOCC1)c1cccc(NC(=O)c2ccccc2)c1,46*,-3,1,-1,2,-3,-18,-7
CCCC(=Nc1ccccc1)C1=C(O)C(C(=O)OC)C(C)(C)CC1=O (centres undefined),-8,0,-1,-4,6,x,x,x
O=C(Cc1ccccc1Cl)N/N=C/c1cccnc1,2,-3,0,0,3,x,x,x
CC(C)(C)C1CCC2(CC1)C(C#N)=C(SCC(=O)Nc1ccccc1)NC(=O)C2C#N (centres undefined),3,5,-2,3,-1,x,x,x
CCc1c(O)nc(SCC(=O)Nc2ccc(C)cc2)n(C2CCCCC2)c1=O,85*,15,26,16,13,42*,1,28
N#Cc1c(N)n(CCc2ccc(F)cc2)c2nc3ccccc3nc12,17,7,5,25,-30,x,x,x
Cn1ncc(Cl)c1C(=O)Nc1cc(C(F)(F)F)ccc1F,+,3,-2,-5,2,-5,-49,-11
Nc1nc(-c2cc(O)ccc2[N+](=O)[O-])cc(-c2ccccc2)c1[N+](=O)[O-],40*,x,-20,24,-26,43*,-21,15
Cc1ccc(S(=O)(=O)CCN2CCC(n3cccc3)CC2)cc1,-1,0,1,2,-1,x,x,x
CC(C)(C)c1cc(C(F)(F)F)c(C#N)c(=O)[nH]1,65*,0,-1,-4,2,5,-22,4
Cc1ccccc1-n1c(C)cc(/C=C2/C(=N)N3C(c4ccccc4)=CSC3=NC2=O)c1C,103*,9,17,28,-40,27,23,29
Cc1ccc(Nc2c(-c3ccc(N4CCOCC4)cc3)nc3ncccn23)c(C)c1,12,5,5,0,-41,x,x,x
SMILES,Rpn11 inh,TPT1 inh,HNF4A DNA FP,CSN inh,SENP1 FRET inh,Rpn11 inh conf,MMP-2 counter,Thrombin inh
COc1ccc(O)c(C(=O)c2cnn(C(=O)c3ccc(C)cc3)c2)c1,96*,x,23,12,-14,-3,-34,-11
COC(=O)c1ccc(=O)c2nc3/c(=C/O)c(O)cc(=O)c3[nH]c12,27,-3,-50,71,15,x,x,x
COc1ccc2c(c1)cc(C(=O)N[C@@H](CCSC)C(=O)N1CCC[C@H]1C(=O)O)n2C,-9,3,-4,2,0,x,x,x
CCSc1nc2sc3c(c2c(=O)n1-c1ccccc1)CCN(C)C3,53*,8,10,6,-22,7,-12,14
O=C(O)Cn1c(O)c(C=Nc2ccccc2)sc1=S,-1,3,5,1,-45,x,x,x
CCOc1ccccc1NC(=O)C(OC(=O)c1ccc(NC(=O)CC#N)cc1)c1ccccc1 (centres undefined),45*,8,12,2,-33,28,5,7
CCc1ccc(/C=C2\SC(=S)N(CCC(=O)N3CCN(C)CC3)C2=O)cc1,51*,0,0,5,1,70*,-53,54*
O=c1c2ccccc2sn1-c1ccc(F)cc1,-5,x,5,7,-2,x,x,x
COc1ccc(/C=N/NC(=O)c2nnn(-c3nonc3N)c2-c2cccs2)cc1OC,66*,0,-1,30,1,21,-26,-16
CC1CC(C)(C)OC(c2ccc(C(C)C)cc2)O1 (centres undefined),-3,x,1,-6,1,x,x,x
COc1ccc(C(=O)N/N=C/C(=O)c2ccccc2)cc1,-4,x,4,4,-2,x,x,x
COc1ccc(CCNC(=O)/C(C#N)=C2\N=C(NC(=O)c3ccco3)c3ccccc32)cc1,20,2,9,-1,6,x,x,x
c1ccc(OCCn2c(-c3ccco3)nc3ccccc32)cc1,49*,10,10,9,-54,-5,-13,-14
O=c1[nH]c2ccccc2nc1NCCN1CCOCC1,43*,1,2,1,-2,-13,-17,-4
COc1cc(/C=C/c2ccc3cccc(O)c3n2)c(Br)cc1O,39*,20,17,13,-24,12,-21,1

# Screening results from PubChem.
